Source: ChEMBL document CHEMBL4513216, “Probing the Open Global Health Chemical Diversity Library for Multistage-Active Starting Points for Next-Generation Antimalarials” (ACS Infect Dis, 2020)

Assay: Toxicity liver stage against HepG2, at 10uM
Type: cell-based
Set-up: test concentration 10 uM, cell line HepG2-A16-CD81EGFP
Settings: human, HepG2-A16-CD81EGFP cells; read-out: INHIBITION
In short: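 Uninfected HepG2-A16-CD81EGFP cells, 3 × 10^3 per well, 1536-well, plated on prespotted compound at 10 μM final, parasite-free screening media added to match infected plates; puromycin 10 μM positive, DMSO 0.5% negative; run in parallel with 48 h PbLuc assay at 37 °C, 5% CO2; viability by CellTiter-Glo luminescence, normalized to controls.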

| Structure (SMILES) | cytotoxicity at 10 µM [%] |
| --- | --- |
| Cc1nc(C)c(C)c(N2CCC(NCCOc3ccccc3)CC2)n1 | -1.45 |
| CN(C)c1cc(C(=O)N2CCN(c3nccs3)CC2)ccn1 | -10.8 |
| Cn1cc(C(O)CNC(=O)c2sccc2OC(F)F)cn1 (stereo not given) | 0.606 |
| CC1(C)CC(CN2CCC3(CCC(=O)N(C4CCC4)C3)CC2)CCO1 (stereo not given) | 0.986 |
| O=C(N[C@H]1CCCC[C@@H]1O)c1cccc(-c2nc3ccccc3[nH]2)c1 | -3.65 |
| CCOC(=O)c1s/c(=N\C(=O)COc2cnc(C)cc2O)[nH]c1C | 5.56 |
| COCC1CC2(CCN(C(=O)c3occc3C)CC2)CN1C(C)C (stereo not given) | 12 |
| CC1CN(C)CCN1Cc1cccc(C(=O)N(C)C)c1 (stereo not given) | -0.192 |
| O=S(=O)(NCCc1ccccc1C(F)(F)F)N1CCOCC1 | 9.08 |
| O=C1OCCN1CC(=O)N1C[C@@H]2CC[C@H]1CN(C(=O)c1ccccn1)C2 | 13.5 |
| NS(=O)(=O)c1ccc(CNCC(=O)NCc2ccc(Cl)cc2Cl)cc1 | -48.6 |
| O=C(C1CCOCC1)N1CCC(O)(Cn2ccc3ccncc32)CC1 | -19.8 |
| Cc1cccnc1CN(C)C(C(=O)O)c1ccc(-c2ccn[nH]2)cc1 (stereo not given) | 12.2 |
| CC(C)CNC1(Cc2cc(-c3ccccc3)on2)COC1 | 1.74 |
| Nc1nc(C2CCN(C(=O)c3cncs3)CC2)cs1 | -1.49 |
| Cc1ncsc1CN1Cc2cnn(C)c2C(COCC2CC2)C1 (stereo not given) | 3.04 |
| CC(C)(O)CCc1cccc(C(=O)N[C@H](C(N)=O)c2ccccc2)c1 | -4.21 |
| O=c1[nH]nc2n1CCN(S(=O)(=O)c1ccccc1Cl)C2 | 3.61 |
| Cn1cc(C(=O)N[C@@H]2CN(Cc3ccc(F)cc3)[C@@H]3CCCO[C@@H]32)cn1 | -1.31 |
| CN1CCC(c2cccc(NCc3nccn3C)n2)CC1 | 8.28 |
| Cc1nn(C)c2nc(N(C)CCN(C)C)sc12 | 9.38 |
| Cc1noc(CN(CCc2cccs2)Cc2cccc(C#N)c2)n1 | 2.27 |

| Structure (SMILES) | cytotoxicity at 10 µM [%] |
| --- | --- |
| CC(C)NC(=O)N1CC[C@H]2N(C)CC[C@@]2(C(=O)Nc2cccnc2)CC1 | -109 |
| COc1ccc2c(c1)Cc1c-2nc(N)c(C#N)c1C1CCOC1 (stereo not given) | 24.4 |
| O=C1N(Cc2cccnc2)CCC12CCCNC2 (stereo not given) | 3.52 |
| COc1ccc(C2(NC(=O)CCn3cncn3)CCCCC2)cc1 | -3.12 |
| COc1cccc(N2CCN(Cc3ccc4occc4c3)CC2=O)c1 | 24 |
| COCc1nn(CC2CC2)c2c1CN(Cc1cccs1)CC2 | 0.994 |
| Cc1ccc(C(NCC(=O)N2CCNC(=O)C2)C(F)(F)F)cc1 (stereo not given) | -8.3 |
| CNC(=O)CN1CCC(NC(=O)N(C)Cc2cc(C)on2)CC1 | -0.626 |
| Cc1ccc(-c2nc(CN3CCN(CCO)CC3)co2)cc1 | -23.7 |
| CCn1ccnc1CN(C)C(C(=O)O)c1ccc(C(C)(C)C#N)cc1 (stereo not given) | -9.1 |
| CCc1noc(C2CCCCN2C(=O)c2cc(C)oc2C)n1 (stereo not given) | 8.57 |
| COc1c(CNCCc2c[nH]c3cc(F)ccc23)c(C(C)C)nn1C | 4.64 |
| NC(=O)NC(=O)CCN1CCCN(c2nccs2)CC1 | 11.1 |
| CN(Cc1ccc([S+](C)[O-])cc1)c1ccc(Br)cn1 (stereo not given) | 11.8 |
| CC(C)c1cc(C(F)(F)F)n2nc(C3CCN(S(C)(=O)=O)C3)cc2n1 (stereo not given) | -1.14 |
| Cc1cnccc1NCCNC(=O)[C@H]1CNC[C@H](C(=O)N2CCCC2)C1 | -124 |
| Cc1cc(C)c2[nH]c(C(=O)NCCN3CCNC3=O)c(C)c2c1 | 2.49 |
| O=C(C1CCOC1)N1C[C@H]2CN(Cc3cccnc3)C(=O)[C@H]2C1 (stereo not given in full) | -108 |
| Cc1cccc(OC2CCN(C(=O)c3ccc4c(c3)OCO4)CC2)n1 | -5.51 |
| Cc1ccccc1C1(C(=O)NCCN2CCCCC2C)CCOCC1 (stereo not given) | -1.69 |
| Cc1nn(C)c(C)c1C(=O)NN1CCOCC1 | 7.83 |
| CC(=O)NCCCNCc1c(C)nn(CC(C)C)c1N(C)C | 6.47 |

| Structure (SMILES) | cytotoxicity at 10 µM [%] |
| --- | --- |
| Cc1ccc(CC(=O)N2CCOC(c3nc(C(C)(C)C)n[nH]3)C2)cn1 (stereo not given) | -5.96 |
| O=C1COC2(CCN(Cc3ccoc3)CC2)CN1 | -11.3 |
| Cc1cc(C)n(C2CN(CC(=O)NCc3ccccn3)C2)n1 | -2.92 |
| N#CCCN(C(=O)CN1CCCC1C1CCCCC1)c1ccccc1 (stereo not given) | -12.1 |
| CC(C)c1ncc2c(n1)CN(Cc1nc3c(F)cccc3[nH]1)CC2 | 1.09 |
| CC(C(=O)NCCN1CCN(C)CC1)n1cncn1 (stereo not given) | 0.449 |
| COc1cccc(CN(C)C(=O)Nc2ccc3c(c2)OCCO3)c1 | -0.627 |
| CCC1CN(C(=O)c2ccccc2N2CCCC2)CCN1C(C)C (stereo not given) | -9.78 |
| O=C(CCn1cncn1)NC1CCS(=O)(=O)C1 (stereo not given) | -45.4 |
| Cc1nc(N)cc(NCc2csc(N(C)C)n2)n1 | -5.2 |
| CC(CNS(N)(=O)=O)Oc1ccc(Cl)cc1 (stereo not given) | -5.37 |
| Cc1nc(CN2C(=O)COC3(CCN(Cc4nccs4)CC3)C2C)cs1 (stereo not given) | -10.4 |
| CC(C)c1n[nH]c(C2CN(C(=O)C3=COCC3)CCO2)n1 (stereo not given) | -7.99 |
| CCCN1CCC(CC(=O)N(C)CC(=O)c2ccc(O)cc2)CC1 | 1.73 |
| N#Cc1cccc(C(=O)N2CCCC(C(=O)CCc3ccccc3)C2)c1 (stereo not given) | 0.488 |
| CC(C)CNC(=O)c1cn(C)c(=O)c2ccccc12 | 1.28 |
| CCC(=O)Nc1ccc(F)c(S(=O)(=O)NC(C)(C)C)c1 | -1.74 |
| O=C(NS(=O)(=O)c1ccccc1C(F)(F)F)c1cccc2c1OCCO2 | 5.56 |
| COc1ccc(C(O)C(=O)N2CCC(c3nccn3C(C)C)CC2)cc1 (stereo not given) | -0.355 |
| O=C(C1CCOC1)N1CCC2(CC1)COC2 (stereo not given) | 3.06 |
| Cn1ccnc1CN1CCN(Cc2cc(-c3ccccc3)no2)CC1 | -15.5 |
| O=C(c1nc(COc2ccc3c(c2)OCO3)no1)N1CCCC1 | 10.3 |

| Structure (SMILES) | cytotoxicity at 10 µM [%] |
| --- | --- |
| CCc1nc(C2CCCN(C(=O)c3ccc(OC(C)C)nc3)C2)no1 (stereo not given) | 3.25 |
| Cc1cccc(Nc2cc(C3CCCN(CC(N)=O)C3)ccn2)n1 (stereo not given) | 12.3 |
| COc1cccc(C(=O)NS(=O)(=O)c2cccc(C#N)c2)c1OC | -8.06 |
| O=S(=O)(c1cccs1)N1CC[C@@H](O)[C@@H]1Cc1ccncc1 | -72.8 |
| Cc1ccc(CN2CC[C@H](O)[C@@H](n3ccc(=O)[nH]c3=O)CC2)cc1 | -22.8 |
| CN(CCc1ccc2c(c1)CCO2)CC1CCS(=O)(=O)C1 (stereo not given) | 7.33 |
| Cc1ccsc1C(=O)N1CCCc2c(c(=O)n(C)n2C)C1 | 6.95 |
| COc1cc(NC(=O)c2cscn2)ncn1 | 3.12 |
| O=C1CC(c2ccc(C(=O)O)cc2)c2ncn(-c3ccccc3F)c2N1 (stereo not given) | -3.51 |
| COc1cc2ncn(Cc3ncc[nH]3)c(=O)c2cc1OC | 5.56 |
| CC(OCCCNC(=O)c1cccnc1O)c1ccccc1 (stereo not given) | 4.88 |
| CC(C)CC1(C(=O)NCCc2nncn2C2CC2)CCC1 | -1.06 |
| CCC(=O)NCC(=O)NCc1cc(Br)ccc1OC(F)F | 17.5 |
| Cc1ccc(C(NC(=O)C2CC2)c2cccc(S(C)(=O)=O)c2)cc1 (stereo not given) | -9.8 |
| Fc1ccc(-c2nnc(CN3CCCC(Cn4cncn4)C3)o2)cc1 (stereo not given) | -4.87 |
| O=C(C1CCOC1)N1C[C@H]2CN(c3ccccc3)C(=O)[C@H]2C1 (stereo not given in full) | -123 |
| CC1CCCCN1c1nc2c(c(=O)[nH]1)CCN(Cc1ccccn1)C2 (stereo not given) | -10.7 |
| Cc1nc(CN2CCN(C(=O)C(C(C)C)n3cncn3)CC2)cs1 (stereo not given) | -1.29 |
| Cc1cc(C(=O)N2C[C@@H](C(=O)O)[C@H](C(C)C)C2)cs1 | -10.4 |
| Cc1nc(C)n(C2CCCN(C(=O)c3cn4cccnc4n3)C2)n1 (stereo not given) | -0.776 |
| Cc1cc(C)c(CNC(=O)NCc2nnc3n2CCCCC3)c(=O)[nH]1 | -1.34 |
| CC[C@@H]1N(Cc2ccccn2)CCC[C@]12CCC(=O)N2CCOC | 8.01 |

| Structure (SMILES) | cytotoxicity at 10 µM [%] |
| --- | --- |
| Cc1nc(C(C)(C)C)sc1C(=O)NCCn1ccnc1 | -0.586 |
| CC(C)OCc1noc(C2CC=CC2)n1 | 16.5 |
| Cc1csc(N2CCN(C3CCc4ccccc4C3)CC2)n1 (stereo not given) | 2.01 |
| NC(=O)c1csc(N2CCN(C3CCc4ccccc4C3)CC2)n1 (stereo not given) | 1.67 |
| Cc1ccc(NC2CCN(C(=O)c3cccn3C)CC2)nn1 | -3.76 |
| CCNC(=O)NC[C@H]1C[C@@H]2CCN1C[C@@H]2c1cc(-c2cccs2)nn1C | -5.72 |
| O=C(CCNS(=O)(=O)c1ccc2c(c1)CCCC2)NCc1ccoc1 | 5.86 |
| CC(=O)N1CCC2(CCN(C(=O)c3ccc(F)c(C(F)(F)F)c3)C2)C1 (stereo not given) | -76.1 |
| COc1ccccc1C(=O)N1CC(=O)N(Cc2ccco2)CC(O)C1 (stereo not given) | 4.45 |
| O=C(Cc1ccccc1F)NCC1CCN(CCN2CCOCC2)C1 (stereo not given) | -47 |
| O=C(CN1CCCC(c2ccc(C(=O)O)cc2)C1)NC1CC1 (stereo not given) | -9.87 |
| CCOCCN1CCN(c2ccc(C#N)cn2)CC1CC (stereo not given) | 1.02 |
| CCn1ncc2c1CN(C(=O)Cc1cccs1)CC2COC (stereo not given) | 4.7 |
| CC(NC(=O)COC1CCCC1)c1nc(-c2ccccc2)c[nH]1 (stereo not given) | 4.24 |
| O=C1CC[C@H](C(=O)N(Cc2cccc(Br)c2)C2CC2)N1 | 7.24 |
| c1cc(-c2nc(C3CCN(Cc4ccsc4)CC3)no2)ccn1 | -26.5 |
| Cc1ccc(OC2(C(=O)O)CCN(C(=O)c3cccc(F)c3)CC2)cn1 | 2.91 |
| CC(C)CC(=O)N1CC(=O)c2sc(Nc3ccc(F)cc3)nc2C1 | -2.28 |
| Cc1cc(C)c(CNC(=O)c2ccc3c(c2)CCC3)c(=O)[nH]1 | 0.983 |
| COc1cc(C)c(S(=O)(=O)CC(=O)N(C)C(C)C)cc1OC | 4.02 |
| CS(=O)(=O)N1CCCC12CCCN(C(=O)c1ccncc1)C2 (stereo not given) | -159 |
| O=C(NC1(c2nc(C3CC3)no2)CCCCC1)c1cccnc1O | -8.92 |
